From ChEMBL document CHEMBL4513216, “Probing the Open Global Health Chemical Diversity Library for Multistage-Active Starting Points for Next-Generation Antimalarials” (ACS Infect Dis, 2020) come the findings set out here.

This series in a line: Toxicity liver stage against HepG2, at 10uM. The note with it: human, HepG2-A16-CD81EGFP cells; read-out: INHIBITION
Also on record: test concentration 10 uM, cell line HepG2-A16-CD81EGFP. It counts as cell-based. Put shortly:
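Uninfected HepG2-A16-CD81EGFP cells, 3 × 10^3 per well, 1536-well, plated on prespotted compound at 10 μM final, parasite-free screening media added to match infected plates; puromycin 10 μM positive, DMSO 0.5% negative; run in parallel with 48 h PbLuc assay at 37 °C, 5% CO2; viability by CellTiter-Glo luminescence, normalized to controls.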
Consider `CCN(CC)CCn1ccnc1-c1cccc(O)c1`, for which the cytotoxicity at 10 µM was -5.13%. With `Cn1cc(C(=O)CC2CCCN2C(=O)c2cccc3ncccc23)cn1` (configuration not stated) the figure was 6.19%; with `CCCS(=O)(=O)N1CCC(NCc2c(C)nn(C)c2OC)CC1`, 7.01%. Next, `Cc1nnsc1C(=O)NCc1cccnc1N(C)Cc1ccccc1`: -6.91%; `CCCOCCCNc1nccc(-c2cn(C)nc2C)n1`: -10.5%; `Cc1ccccc1-c1cncc(C2CCN(C(=O)CN(C)C)CC2)n1`: 3.88%. With `COc1ccc(-c2cc(C3CCNCC3)nc(C)n2)cc1` the figure was 10.2%; with `Cc1cc(C(=O)N2CCCC(c3ccc(C(=O)O)cc3)C2)c(C)o1` (configuration not stated), 11.8%. As for `CC(C)COc1cccc(-c2nc3c([nH]2)CCNC3)c1`, the cytotoxicity at 10 µM was found to be 4.48%. With `N#Cc1cccc(CS(=O)(=O)NCCC(O)c2ccccc2)c1` (configuration not stated) the figure was 0.692%; with `COC(=O)N1CC(C)=C(C)CN1C(=O)Nc1ccc(Cl)cc1`, -7.97%. Next, `Cc1ccc(C(=O)N2Cc3c(CN(C)C)nn(C)c3C2)cc1C`: 1.77%. With `CCn1cnnc1C1CCN(C(=O)COCCc2ccccc2)CC1` the figure was 0.602%; with `Cc1cccc(C)c1OCCCN1CCC(n2cncn2)CC1`, -24.3%; with `COc1cccc(COCC(=O)N2CCN(S(C)(=O)=O)CC2)c1`, -10.7%. In the case of `CC(C)N1CCC(CC(=O)N2CCCCC2CCn2cccn2)CC1` (configuration not stated), the cytotoxicity at 10 µM was -3.77%. As to `O=C(NCc1nncn1C1CC1)C1(c2ccc(F)cc2)CCCC1`, the cytotoxicity at 10 µM is -1.89%.

`Cn1cc(C(=O)Nc2ccnc(Oc3ccccc3)c2)ccc1=O`: the cytotoxicity at 10 µM was -4.5%. Next, `C/C=C(\C)CN(CCN1CCOCC1)Cc1ccco1`: 11.1%; `c1ccc(O[C@@H]2CC[C@H]3[C@H]2OCCN3Cc2ccsc2)nc1`: 1.24%; `COc1ccccc1-c1noc(CNc2ccc(F)cc2OCCO)n1`: -37.7%. With `Cc1cc(C)cc(N2CCN(Cc3cccc(CCN)c3)CC2=O)c1` the figure was 3.32%; with `O=C(CSCc1ccccn1)NCC1CCN(C2CC2)C1` (configuration not stated), -14.8%; with `CC(C)=CCN1CCN(C(C)c2cccnc2)CC1` (configuration not stated), -2.65%.

For `Cc1cc(NC(=O)CN2CCn3c(nnc3C3CC3)C2)on1`, the cytotoxicity at 10 µM was -9.92%. Regarding `Cc1ncccc1NC(=O)[C@@H]1CCO[C@@H]2CCN(c3ccccc3)C[C@@H]21`, the cytotoxicity at 10 µM is 6.7%. As for `CC(C)c1nc2c(n1C)CCN(CC(=O)Nc1cccnc1)C2`, the cytotoxicity at 10 µM was -9.52%. With `O=C(NCc1ccccc1F)NC1CCCN(c2ncccn2)C1` (configuration not stated) the figure was 7.81%; with `CCOC(=O)c1sc(NC(=O)C(C)(C)C)c(C#N)c1C`, 9.04%; with `CN(Cc1noc(C2CC2)n1)C1CCN(CCn2cc(C#N)cn2)C1` (configuration not stated), -9.1%.

As for `O=S(=O)(CCN1CCOC(Cn2cccn2)C1)C(F)(F)F` (configuration not stated), the cytotoxicity at 10 µM came to 3.78%. Next, `Cc1ccc(C)c(NC(=O)N2CCC3(CC2)NC(=O)CC3C(=O)O)c1` (configuration not stated): 4.9%; `COc1ccc(C(NCc2cccc(O)c2)C2CC2)cc1` (configuration not stated): 4.99%. Next, `CN1CC[C@H](c2nnc(-c3cncn3C)o2)C1`: -2.88%; `Cc1nnc(CN2CCN(C(C)c3nc(C4CC4)no3)CC2)o1` (configuration not stated): -10.3%; `O=C(NCCNc1cnccn1)C1CCN(C(=O)N2CCCC2)CC1`: -0.577%.

For the compound `Cc1cc(C)nc(N2CCN(C(=O)c3cc(Cl)c[nH]3)CC2)n1`, the cytotoxicity at 10 µM is -4%. Next, `CCc1[nH]c2c(CNc3cncc(C(=O)OC)n3)cc(C)cc2c1C`: 1.85%. Consider `c1ccc(OCCNC2CCCN(Cc3noc(C4CC4)n3)C2)cc1` (configuration not stated), for which the cytotoxicity at 10 µM is -13.6%. For the compound `Cc1ccc(S(=O)(=O)NC(=O)CCc2ccccc2)cc1N(C)C`, the cytotoxicity at 10 µM is -0.31%.

In the case of `CC(C)CCCNC(=O)Nc1ccc(Cl)c(C(N)=O)c1`, the cytotoxicity at 10 µM is -0.252%. Next, `CCS(=O)(=O)N1CCC2(CC1)CN(c1cncnc1)C(=O)CO2`: 6.91%; `O=C(c1cccnc1O)N1CCN(Cc2ccccc2F)CC1`: 5.57%. Next, `CCn1ncc(S(=O)(=O)NC2(CN3CCOCC3)CCCCC2)c1C`: 3.83%. Next, `COc1c(CNC(C)C(=O)NC2CCCC2)c(C(C)C)nn1C` (configuration not stated): -1.08%; `Cc1noc(C)c1CN1C[C@@H](OCc2ccccn2)[C@H]2OCCC[C@H]21`: -3.14%; `CC(NS(C)(=O)=O)C(=O)N(C)Cc1cnn(-c2ccc(F)cc2)c1` (configuration not stated): -7.94%.

As to `Cc1ccc(NC2CCN(C(=O)COC3CCCC3)CC2)nn1`, the cytotoxicity at 10 µM was 2.31%. With `CCc1cc(NCc2ccccc2CN2CCCC2)n2ncnc2n1` the figure was 5.42%.

For `Cc1cccc(NC(=O)N2CCC3(CCC(C(=O)N(C)C)O3)CC2)c1` (configuration not stated), the cytotoxicity at 10 µM was -107%.

As for `Cc1cc(NC(=O)C(c2cccc(F)c2)N2CCOCC2)ccn1` (configuration not stated), the cytotoxicity at 10 µM was found to be 0.278%. Regarding `CNC(=O)c1cccc(CN2CCC(N(C)Cc3nnc(C)o3)C2)c1` (configuration not stated), the cytotoxicity at 10 µM was determined as 8.75%. With `COc1cc(C(=O)N2CC[C@@H](NC(=O)c3ccccn3)[C@H](O)C2)ccn1` the figure was 0.894%; with `O=c1[nH]c2c(c(=O)n1C1CCCCC1)CCC2Nc1ccc(Cl)cc1` (configuration not stated), 9.78%. Next, `Cc1cc2nccc(C3CCCN(C(=O)c4cnccn4)C3)n2n1` (configuration not stated): 10.5%; `Cc1cnc(C(=O)N2C[C@@H]3CC[C@H]2CN(Cc2cscn2)C3)[nH]1`: 4.16%. Next, `CC(C)CN1CC2(CCN(C(=O)C3CNC(=O)N3)CC2)CC1=O` (configuration not stated): 2.18%; `CCOC(C)c1noc(CN(C)C(=O)C2C(C)(C)C2(C)C)n1` (configuration not stated): 9.5%. Take `CCn1cnnc1C1CCN(C(=O)c2cc(OC)ccc2OC)CC1`: the cytotoxicity at 10 µM was -4.2%. With `CC(NC(=O)c1ccc(Cl)cc1)c1nnc(SCC(=O)O)n1C` (configuration not stated) the figure was -9.35%; with `COc1ccc(Cl)cc1CCNC(=O)N(C)CC1CCOC1` (configuration not stated), 7.17%; with `CN(C)C(=O)c1cn[nH]c1C1(C)CCN(c2ncccn2)CC1`, 5.88%. Next, `O=C(Nc1ccccc1)NC1CCN(C2CCOC2)CC1` (configuration not stated): 7.76%; `Cc1nn(-c2ncnc3[nH]cnc23)c2c1C(C(C)(C)C)CC(=O)N2` (configuration not stated): 5.08%. With `CN(C)CCCN(Cc1cnn(C)c1)Cc1ccco1` the figure was 2.36%; with `CN(C)CCN1CCC2(CCN(C(=O)c3ccc(F)cc3)CC2)C1=O`, -0.00146%. For the compound `CCN1CCN(C(=O)NC(C)c2noc(-c3ccccc3)n2)CC1` (configuration not stated), the cytotoxicity at 10 µM is -15.5%. Next, `CC(Cn1cc(Br)cn1)C(=O)Nc1ccn(C)n1` (configuration not stated): -4.49%; `CCOC(C)c1nc(Cn2cc(-n3cccc3)cn2)cs1` (configuration not stated): 3.81%. As to `Cc1nc(CN(C)C2CCN(CCc3cnn(C)c3)C2)no1` (configuration not stated), the cytotoxicity at 10 µM was 3.63%.

Regarding `COc1cccc(-c2noc3c2CN(c2nc(C)ncc2C)CC3)c1`, the cytotoxicity at 10 µM was determined as 45.1%.

Turning to `Cc1ocnc1C(=O)N1CCCN(Cc2cscn2)CC1`, the cytotoxicity at 10 µM was -7.22%.

In the case of `Cc1nc(N2CCC(O)(c3ccccc3)CC2)c2c(C)nn(C)c2n1`, the cytotoxicity at 10 µM was found to be 1.22%. Next, `N#Cc1ccc(N2CCCC3(CCN(c4cncnc4)C3=O)C2)nc1` (configuration not stated): -97.6%; `CCc1nc(N2CCCC(O)(CO)CC2)ncc1C` (configuration not stated): 10.8%; `CCOCC(=O)Nc1ncc(I)cc1C`: -4.76%. With `CC1=C[C@@H](CN2CCC(O)CC2)[C@H](C(C)C)C[C@H]1Cc1nnc(C)o1` the figure was 0.788%. As to `O=c1c2cnc(N3CCCCC3)nc2ccn1-c1ccccc1`, the cytotoxicity at 10 µM is -10.1%. Consider `Cc1ccc(CN2CC[C@H]3OCC[C@@]3(C(=O)N3CCCO3)C2)o1`, for which the cytotoxicity at 10 µM amounted to 8.83%. Turning to `Cc1nc(CN2CCCC(NCc3csc(C(C)(C)C)n3)C2)no1` (configuration not stated), the cytotoxicity at 10 µM amounted to 0.238%. Next, `CCS(=O)(=O)N1CCC2(CCN(Cc3cccc(OC)c3)CC2)CC1`: 2.5%; `COc1ccccc1C1(CNc2ccc(C(=O)N(C)C)cn2)CC1`: -10.5%; `CCCN1CCC=C(C2c3nc[nH]c3CCN2C(=O)c2ccco2)C1` (configuration not stated): 1.33%. With `O=C(c1ccc(CN2CCCC2)cc1)N1CCCC(n2cccn2)C1` (configuration not stated) the figure was -1.88%. Next, `Cc1cn2c(n1)CCC(NC(=O)c1cncnc1C)C2` (configuration not stated): -3.56%.

On to `OCc1ccc(OCC(F)(F)F)cc1`, for which the cytotoxicity at 10 µM is -11.9%. With `CC(=O)NC(=O)C1(CCCc2ccncc2)CCN1` (configuration not stated) the figure was -24.5%; with `CCn1cc(CN(C)C(=O)C(c2ccccc2C)N(C)C)cn1` (configuration not stated), 0.0381%; with `CN1CCN(C(=O)C2SCCc3sccc32)CC1` (configuration not stated), -12.6%. With `CC1=Nc2c(c(=O)[nH]n2C2CCCC2)C(c2ccc(O)cc2)S1` (configuration not stated) the figure was -3.39%; with `CCn1nc(C)c(CCNC(=O)c2cccc(-n3cccn3)c2)c1C`, -12.9%.

Regarding `Cn1nc(CN2CCC(c3ccncc3)CC2)c2c(Cl)cccc21`, the cytotoxicity at 10 µM is -6.06%. Take `CCCn1c(C)c(CC(=O)NCCC(N)=O)c2c1CC(C)(C)CC2=O`: the cytotoxicity at 10 µM was 9.36%. Next, `CN1CCC(NC(=O)Nc2ccc(F)c(Br)c2)C1=O` (configuration not stated): -137%; `CC(C)OCCCN(Cc1ccncc1)Cc1cc(F)cc(F)c1`: -25.6%. With `Cn1nnc2c1C(COCC1CC1)CN(Cc1ccoc1)C2` (configuration not stated) the figure was 2.49%. Next, `CN(Cc1n[nH]c2c1CCC2)c1nc(C2CCCC2)nc2c1CNC2`: -3.86%.
